Data on ten compounds can be found in ChEMBL document CHEMBL1132441, “Further studies on oxygenated tryptamines with LSD-like activity incorporating a chiral pyrrolidine moiety into the side chain” (J Med Chem, 1999).

Experiment [1] concerns the target 5-hydroxytryptamine receptor 2A (Rattus norvegicus) (UniProt P14842). Put plainly: Compound was tested for binding affinity at 5-hydroxytryptamine 2A receptor sites in rat cortical homogenate using [125I]-2,5-Dimethoxy -4-iodoamphetamine (DOI). In short, it runs like this:
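Rat frontal cortex membranes were washed in 50 mM Tris-HCl pH 7.4 and preincubated at 37 °C in buffer with EDTA, pargyline, CaCl2 and ascorbate. They were incubated with [125I]DOI and test drug for 15 min at 37 °C, then filtered, and the filters were gamma-counted. Cinanserin (10 µM) defined nonspecific binding. Values come from at least three experiments, each in triplicate.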

Experiment [2] addresses 5-hydroxytryptamine receptor 2A (Rattus norvegicus, UniProt P14842). Description: Compound was tested for binding affinity using [3H]MDL-100,907 at 5-hydroxytryptamine 2A receptor sites in rat cortical homogenate. The method, boiled down: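 Membranes (200-400 µg protein) from rat frontal cortex homogenate were incubated with 0.2 nM [3H]MDL100907 and competing drug for 15 min at 37 °C. The buffer was Tris-HCl pH 7.4 with EDTA, pargyline, CaCl2 and ascorbate. Bound and free ligand were separated by GF/C filtration and read by scintillation counting. Nonspecific binding was taken with 10 µM cinanserin. […] values come from at least three experiments, each in triplicate.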

In experiment [3] the test system is Rattus norvegicus. Put plainly: Percentage of rats selecting the drug liver at dose of 1.36 mg/kg. It counts as functional. In short, it runs like this:
(§1)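 Male Sprague–Dawley rats were trained in a two-lever FR50 food-reinforced task to discriminate LSD (0.08 mg/kg) or DOI (0.4 mg/kg) from saline. Test drugs were given i.p. in 0.9% saline 30 min before the session. The lever first pressed 50 times was scored as selected, and the result is the percentage of rats selecting the drug lever.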

Experiment [4] has as its system Rattus norvegicus. Description: Percentage of rats selecting the drug liver at dose of 0.68 mg/kg. It counts as functional. The method, boiled down: as §1
Experiment [5] deals with Rattus norvegicus. Put plainly: Substitution tests were carried out for the compound in LSD- trained rats dosed with 0.02 mg/kg drug and the binding data was reported. It counts as functional.
Experiment [6] has as its system Rattus norvegicus. Description: Substitution tests were carried out for the compound in LSD- trained rats dosed with 0.046 uM/kg drug and the binding data was reported. Format: functional.
Experiment [7] concerns Rattus norvegicus. Description: Percentage of rats selecting the drug liver at dose of 0.2 mg/kg. It counts as functional. The method, boiled down: as §1
Experiment [8] relates to Rattus norvegicus. Put plainly: Percentage of rats selecting the drug liver at dose of 0.1 mg/kg. It counts as functional. In short, it runs like this:
as §1

Experiment [9] has as its system Rattus norvegicus. Put plainly: Percentage of rats selecting the drug liver at dose of 0.4 mg/kg. Format: functional. In short, it runs like this: as §1
In experiment [10] the test system is Rattus norvegicus. Put plainly: Percentage of rats selecting the drug liver at dose of 0.12 mg/kg. Format: functional. In short, it runs like this:
as §1

The test system of experiment [11] is Rattus norvegicus. Description: Substitution tests were carried out for the compound in LSD- trained rats dosed with 0.25 uM/kg drug and the binding data was reported. It counts as functional. The method, boiled down:
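Rats trained on LSD (0.08 mg/kg i.p.) versus saline under an FR50 two-lever food schedule received the test drug i.p. in 0.9% saline 30 min before the session. The lever first given 50 presses was scored as selected, giving %SDL. ED50 (95% CI) came from Litchfield–Wilcoxon log-probit analysis, and none was calculated where ≥50% of rats were disrupted.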

The subject of experiment [12] is Rattus norvegicus. Put plainly: Substitution tests were carried out for the compound in DOI- trained rats dosed with 0.12 mg/kg drug and the binding data was reported. It counts as functional.
For experiment [13], the system named is Rattus norvegicus. Description: Percentage of rats selecting the drug liver at dose of 0.03 mg/kg. Format: functional. In short, it runs like this: as §1
In experiment [14] the test system is Rattus norvegicus. Description: Substitution tests were carried out for the compound in LSD- trained rats dosed with 0.06 mg/kg drug and the binding data was reported. Format: functional.
In experiment [15] the test system is Rattus norvegicus. Put plainly: Percentage of rats selecting the drug liver at dose of 0.06 mg/kg. Format: functional. In short, it runs like this:
as §1

For experiment [16], the system named is Rattus norvegicus. Put plainly: Substitution tests were carried out for the compound in DOI- trained rats dosed with 0.50 uM/kg drug and the binding data was reported. Format: functional. In short, it runs like this:
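Rats trained on DOI (0.4 mg/kg i.p.) versus saline under an FR50 two-lever food schedule received the test drug i.p. in saline 30 min before testing. Quantal scoring used the lever first reaching 50 presses to give %SDL. ED50 and 95% CI were obtained by the Litchfield–Wilcoxon log-probit method when a dose reached ≥80% SDL.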

Experiment [17] has as its system Rattus norvegicus. Description: Percentage of rats selecting the drug liver at dose of 0.23 mg/kg. It counts as functional. The method, boiled down:
as §1

In experiment [18] the test system is Rattus norvegicus. Put plainly: Percentage of rats selecting the drug liver at dose of 0.08 mg/kg. It counts as functional. The method, boiled down:
as §1

For experiment [19], the system named is Rattus norvegicus. Description: Percentage of rats selecting the drug liver at dose of 0.33 mg/kg. Format: functional. The method, boiled down:
as §1

Experiment [20] deals with Rattus norvegicus. Put plainly: Percentage of rats selecting the drug liver at dose of 0.16 mg/kg. Format: functional. The method, boiled down:
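Male Sprague–Dawley rats (200-220 g) were trained in a two-lever FR 50 food-reinforced task to discriminate LSD (0.08 mg/kg) or DOI (0.4 mg/kg) from saline. Drugs were given i.p. in 0.9% saline 30 min before the session. Scoring was quantal: the lever first reaching 50 presses counted as selected, and %SDL is the percentage of rats choosing the drug lever.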

Experiment [21] deals with Rattus norvegicus. Description: Percentage of rats selecting the drug liver at dose of 0.65 mg/kg. It counts as functional. In short, it runs like this: as §1
Experiment [22] deals with Rattus norvegicus. Description: Percentage of rats selecting the drug liver at dose of 0.04 mg/kg. Format: functional. The method, boiled down:
as §1

The subject of experiment [23] is Rattus norvegicus. Put plainly: Percentage of rats selecting the drug liver at dose of 0.01 mg/kg. It counts as functional. The method, boiled down: as §1
Experiment [24] relates to Rattus norvegicus. Description: Percentage of rats selecting the drug liver at dose of 0.02 mg/kg. It counts as functional. In short, it runs like this:
as §1

Molecules are shown by their SMILES. Where “and” joins values, the source holds several entries; their conditions need not be identical. Identical values can stand only once. Bounds are passed on as bounds.

Sequence of 5-hydroxytryptamine receptor 2A (Rattus norvegicus) (P14842 whole entry): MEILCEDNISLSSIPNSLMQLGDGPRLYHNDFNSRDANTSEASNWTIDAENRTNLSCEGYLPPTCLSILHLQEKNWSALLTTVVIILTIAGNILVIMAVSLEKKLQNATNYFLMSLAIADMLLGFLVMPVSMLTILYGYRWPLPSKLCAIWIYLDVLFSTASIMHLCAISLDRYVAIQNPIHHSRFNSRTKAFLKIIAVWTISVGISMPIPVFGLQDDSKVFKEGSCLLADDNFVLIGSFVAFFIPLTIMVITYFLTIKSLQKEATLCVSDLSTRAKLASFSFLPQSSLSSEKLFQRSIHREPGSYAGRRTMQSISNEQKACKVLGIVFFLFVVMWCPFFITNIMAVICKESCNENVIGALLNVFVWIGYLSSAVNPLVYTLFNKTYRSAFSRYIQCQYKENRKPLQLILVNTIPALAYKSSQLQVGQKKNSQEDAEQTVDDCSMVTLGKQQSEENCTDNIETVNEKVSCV
Sequence of 5-hydroxytryptamine receptor 2A (P14842 whole entry): as above

`COc1ccc2[nH]cc(C[C@@H]3CCCN3C)c2c1` came in with a K0.5 in experiment [1] of 64 nM. Besides, the Ki (commonly a measure of affinity in units of concentration, obtained from inhibition or displacement) in experiment [2] is > 9.4 µM.

As for `COc1ccc2[nH]cc(C3CCN(C)C3)c2c1` (stereo not given), in experiment [1], the K0.5 was found to be 150 nM. In addition, the Ki in experiment [2] worked out at 1.3 µM. The SDL with Rattus norvegicus [3] was 50%; in the experiment with Rattus norvegicus [4], 33% and 14%.

As to `CN1CCC(c2c[nH]c3cccc(O)c23)C1` (stereo not given), the K0.5 in experiment [1] is 82 nM. This compound returned a Ki in [2] of 0.44 µM.

`COc1cc(CC(C)N)c(OC)cc1I` (stereo not given): the ED50 (in general, the dose that gives a 50% effect, or the effect in half of the subjects) was 0.12 µmol/kg in the experiment on Rattus norvegicus [5] and 0.28 µmol/kg in the experiment on Rattus norvegicus [6]. Moreover, the SDL in the experiment on Rattus norvegicus [7] is on record as 89%; in the experiment with Rattus norvegicus [8], 56%; in the experiment on Rattus norvegicus [9] it was 100%.

For `COc1ccc2[nH]cc(CCN(C)C)c2c1` [MEBUFOTENIN], in experiment [1], the K0.5 came out at 21 nM. For the same compound, the Ki in experiment [2] is 1.6 µM.

In turn, `CN(C)CCc1c[nH]c2cccc(O)c12` [PSILOCIN] showed a K0.5 in experiment [1] of 6 nM. Besides, the Ki in experiment [2] came out at 0.39 µM.

Regarding `CN1CCC[C@@H]1Cc1c[nH]c2cc(O)ccc12`, the SDL in the experiment with Rattus norvegicus [10] is 64% and 43%; with Rattus norvegicus [13] it was 30%; in the experiment on Rattus norvegicus [15] it was 40% and 14%; in the experiment on Rattus norvegicus [17], 100%. For the same compound, the ED50 in the experiment with Rattus norvegicus [11] amounted to 0.25 µmol/kg; in the experiment on Rattus norvegicus [12], 0.11 µmol/kg; with Rattus norvegicus [14], 0.06 µmol/kg; with Rattus norvegicus [16], 0.47 µmol/kg. For the same compound, the K0.5 in experiment [1] turned out to be 13 nM. The same compound gave a Ki in experiment [2] of 0.21 µM.

With `CN1CCC[C@H]1Cc1c[nH]c2cc(O)ccc12`, the K0.5 in [1] turned out to be 290 nM. The compound also returned a Ki in [2] of 4.7 µM.

As for `COc1ccc2[nH]cc(C[C@H]3CCCN3C)c2c1`, the ED50 stood at 0.44 µmol/kg in the experiment with Rattus norvegicus [11], 0.11 µmol/kg in the experiment on Rattus norvegicus [12], 0.14 µmol/kg in the experiment on Rattus norvegicus [14] and 0.32 µmol/kg in the experiment on Rattus norvegicus [16]. In addition, the SDL in the experiment on Rattus norvegicus [18] (0.08 mg/kg) is 20% and 43%; in the experiment with Rattus norvegicus [19] it was 82% and 88%; with Rattus norvegicus [20], 63%; with Rattus norvegicus [21] it was 100%. The K0.5 in [1] turned out to be 9.5 nM. This compound also yielded a Ki in experiment [2] of 0.4 µM.

On to `CCN(CC)C(=O)[C@@H]1C=C2c3cccc4[nH]cc(c34)C[C@H]2N(C)C1` [LYSERGIDE], for which the SDL is on record as 81% in the experiment on Rattus norvegicus [22], 100% in the experiment on Rattus norvegicus [18], 46% with Rattus norvegicus [23] and 78% in the experiment with Rattus norvegicus [24]. For the same compound, the ED50 worked out at 0.012 µmol/kg in the experiment on Rattus norvegicus [5] and 0.026 µmol/kg with Rattus norvegicus [6].
